Blank lines part the entries; values can stand above or below the compound they belong to. Active and inactive are the calls of the source. The calls are words filed in the database; no cut-off is given here.
How the values were obtained:
Jurkat [1] = experiment: Upregulation of Ac-HH3 level in human Jurkat cells at 3.7 to […] uM incubated for 6 hrs by Western blot analysis; assay type: functional, cell-based; conditions: dose 3.7-33.3 µM
THP-1 [2] = experiment: Upregulation of Ac-HH3 level in human THP-1 cells at 1.1 to 3.3 uM measured after 24 hrs by Western blot analysis; assay type: functional, cell-based; conditions: dose 1.1-3.3 µM
Procedure, shortened: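 THP-1 cells were exposed to the compound at the indicated concentrations for 24 h, then immunoblotted for Ac-HH3, Ac-SMC3, Ac-tubulin and HDAC8 with GAPDH as loading control. Band intensities were quantified and normalized to the DMSO-treated group. Data are mean ± SEM of two independent experiments, analysed by one-way ANOVA against DMSO.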

Jurkat [3] = experiment: Upregulation of Ac-HH3 level in human Jurkat cells incubated for 6 hrs by Western blot analysis; assay type: functional, cell-based
Procedure, shortened: (§1)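 Jurkat cells exposed to the indicated compound concentrations for 6 h. Ac-SMC3 and Ac-HH3 were detected by Western blot with GAPDH as loading control. Bands were quantified by densitometry and normalized to the DMSO-treated group. Data are mean ± SEM of two independent experiments, compared with DMSO by one-way ANOVA.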

HCT-116 [4] = experiment: Upregulation of Ac-HH3 level in human HCT-116 cells incubated for 6 hrs by Western blot analysis; assay type: functional, cell-based; conditions: dose 0.004-3.3 µM
Procedure, shortened: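 HCT116 cells were incubated with graded concentrations for 6 h. Ac-HH3 was detected by Western blot with GAPDH as the loading control, then quantified by densitometry and normalized to DMSO-treated cells. Data are mean ± SEM of two independent experiments, compared against DMSO by one-way ANOVA.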

Jurkat [5] = experiment: Effect on Ac-tubulin level in human Jurkat cells at 0.33 to 0.11 uM incubated for 6 hrs by Western blot analysis; assay type: functional, cell-based; conditions: dose 0.33-0.11 µM
Procedure, shortened: (§2)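 Cells were exposed to the compound for 6 h. Acetylated tubulin was detected by Western blot, with GAPDH as the loading control.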

HCT-116 [6] = experiment: Effect on Ac-tubulin level in human HCT-116 cells at 0.33 to 0.11 uM incubated for 6 hrs by Western blot analysis; assay type: functional, cell-based; conditions: dose 0.33-0.11 µM; procedure, shortened: as §2
HCT-116 [7] = experiment: Induction of apoptosis in human HCT-116 cells assessed as late apoptotic cells at 10 uM measured after 48 hrs in presence of N-(4-(2-Hexylhydrazine-1-carbonyl)benzyl)acetamide by AnnexinV/FITC and PI staining based flow cytometry analysis (reference value: 1.96%); assay type: functional
HCT-116 [8] = experiment: Induction of apoptosis in human HCT-116 cells assessed as increase in caspase 3/7 activity at 5 uM incubated for 48 hrs in presence of N-(4-(2-Hexylhydrazine-1-carbonyl)benzyl)acetamide; assay type: functional, cell-based
HCT-116 [9] = experiment: Induction of apoptosis in human HCT-116 cells assessed as necrotic cells at 10 uM measured after 48 hrs in presence of N-(4-(2-Hexylhydrazine-1-carbonyl)benzyl)acetamide by AnnexinV/FITC and PI staining based flow cytometry analysis (reference value: […]); assay type: functional
Jurkat [10] = experiment: Antiproliferative activity against human Jurkat cells assessed as inhibition of cell growth measured after 72 hrs in presence of N-(4-(2-Hexylhydrazine-1-carbonyl)benzyl)acetamide by MTS assay; assay type: functional, cell-based
Jurkat [11] = experiment: Induction of apoptosis in human Jurkat cells assessed as increase in caspase 3/7 activity at 5 uM incubated for 48 hrs in presence of N-(4-(2-Hexylhydrazine-1-carbonyl)benzyl)acetamide; assay type: functional, cell-based
HCT-116 [12] = experiment: Induction of apoptosis in human HCT-116 cells assessed as early apoptotic cells at 10 uM measured after 48 hrs in presence of N-(4-(2-Hexylhydrazine-1-carbonyl)benzyl)acetamide by AnnexinV/FITC and PI staining based flow cytometry analysis (reference value: 5.39%); assay type: functional
HCT-116 [13] = experiment: Antiproliferative activity against human HCT-116 cells assessed as inhibition of cell growth measured after 72 hrs in presence of N-(4-(2-Hexylhydrazine-1-carbonyl)benzyl)acetamide by MTS assay; assay type: functional, cell-based; conditions: HCT-116, 72 h
HCT-116 [14] = experiment: Induction of apoptosis in human HCT-116 cells assessed as viable cells at 10 uM measured after 48 hrs in presence of N-(4-(2-Hexylhydrazine-1-carbonyl)benzyl)acetamide by AnnexinV/FITC and PI staining based flow cytometry analysis (reference value: 91.3%); assay type: functional; conditions: read-out: Activity
THP-1 [15] = experiment: Antiproliferative activity against human THP-1 cells assessed as inhibition of cell growth measured after 72 hrs in presence of N-(4-(2-Hexylhydrazine-1-carbonyl)benzyl)acetamide by MTS assay; assay type: functional, cell-based; conditions: THP-1, 72 h
A549 = experiment: Antiproliferative activity against human A549 cells assessed as inhibition of cell growth measured after 72 hrs in presence of N-(4-(2-Hexylhydrazine-1-carbonyl)benzyl)acetamide by MTS assay; assay type: functional, cell-based; conditions: A549, 72 h
Jurkat [16] = experiment: Upregulation of Ac-HH3 level in human Jurkat cells at 0.4 to […] uM incubated for 24 hrs by Western blot analysis; assay type: functional, cell-based; conditions: dose 0.4-33.3 µM
Jurkat [17] = experiment: Upregulation of Ac-HH4 level in human Jurkat cells at 0.4 to […] uM incubated for 24 hrs by Western blot analysis; assay type: functional, cell-based; conditions: dose 0.4-33.3 µM
HCT-116 [18] = experiment: Induction of apoptosis in human HCT-116 cells assessed as early apoptotic cells at 10 uM measured after 48 hrs in presence of tert-butyl 2-(4-(4-((2,6-dioxopiperidin-3-yl)amino)phenyl)piperidin-1-yl)acetate by AnnexinV/FITC and PI staining based flow cytometry analysis (reference value: 5.39%); assay type: functional
HCT-116 [19] = experiment: Induction of apoptosis in human HCT-116 cells assessed as increase in caspase 3/7 activity at 5 uM incubated for 48 hrs in presence of tert-butyl 2-(4-(4-((2,6-dioxopiperidin-3-yl)amino)phenyl)piperidin-1-yl)acetate; assay type: functional, cell-based
[20] = target: Protein cereblon/Histone deacetylase 8 (Homo sapiens) (UniProt Q9BY41+Q96SW2); experiment: PROTAC activity at CRBN/HDAC8 in human Jurkat cells assessed as induction of HDAC8 degradation at 10 uM measured after 48 hrs by Western blot analysis; assay type: cell-based
Jurkat [21] = experiment: Induction of apoptosis in human Jurkat cells assessed as increase in caspase 3/7 activity at 5 uM incubated for 48 hrs in presence of tert-butyl 2-(4-(4-((2,6-dioxopiperidin-3-yl)amino)phenyl)piperidin-1-yl)acetate; assay type: functional, cell-based
Jurkat [22] = experiment: Upregulation of Ac-SMC3 level in human Jurkat cells at 1 uM measured after 6 hrs by Western blot analysis; assay type: functional, cell-based; procedure, shortened: as §1
HCT-116 [23] = experiment: Induction of apoptosis in human HCT-116 cells assessed as necrotic cells at 10 uM measured after 48 hrs in presence of tert-butyl 2-(4-(4-((2,6-dioxopiperidin-3-yl)amino)phenyl)piperidin-1-yl)acetate by AnnexinV/FITC and PI staining based flow cytometry analysis (reference value: […]); assay type: functional
Jurkat [24] = experiment: Effect on AcHH3 level on human Jurkat cells at 10 uM measured after 48 hrs by Western blot analysis; assay type: functional, cell-based
HCT-116 [25] = experiment: Induction of apoptosis in human HCT-116 cells assessed as viable cells at 10 uM measured after 48 hrs in presence of tert-butyl 2-(4-(4-((2,6-dioxopiperidin-3-yl)amino)phenyl)piperidin-1-yl)acetate by AnnexinV/FITC and PI staining based flow cytometry analysis (reference value: 91.3%); assay type: functional; conditions: read-out: Activity
Jurkat [26] = experiment: Effect on AcHH4 level on human Jurkat cells at 10 uM measured after 48 hrs by Western blot analysis; assay type: functional, cell-based
Jurkat [27] = experiment: Upregulation of Ac-HH3 level in human Jurkat cells at high concentration incubated for 6 hrs by Western blot analysis; assay type: functional, cell-based; procedure, shortened: as §1
Jurkat [28] = experiment: Upregulation of Ac-SMC3 level in human Jurkat cells at high concentration incubated for 6 hrs by Western blot analysis; assay type: functional, cell-based; procedure, shortened: as §1
HCT-116 [29] = experiment: Induction of apoptosis in human HCT-116 cells assessed as late apoptotic cells at 10 uM measured after 48 hrs in presence of tert-butyl 2-(4-(4-((2,6-dioxopiperidin-3-yl)amino)phenyl)piperidin-1-yl)acetate by AnnexinV/FITC and PI staining based flow cytometry analysis (reference value: 1.96%); assay type: functional
THP-1 [30] = experiment: cells; conditions: Homo sapiens, THP-1, 72 h
Jurkat [31] = experiment: Upregulation of AcHH3 level on human Jurkat cells at 1 to 10 uM measured after 48 hrs by Western blot analysis; assay type: functional, cell-based; conditions: dose 1-10 µM
Jurkat [32] = experiment: Upregulation of Ac-tubulin level in human Jurkat cells at 1 uM measured after 6 hrs by Western blot analysis; assay type: functional, cell-based
Procedure, shortened: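 Jurkat cells were treated for 6 h at the indicated concentrations. Acetylated tubulin was probed by Western blot, with GAPDH as loading control.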

Jurkat [33] = experiment: Upregulation of AcHH4 level on human Jurkat cells at 1 to 10 uM measured after 48 hrs by Western blot analysis; assay type: functional, cell-based; conditions: dose 1-10 µM
HCT-116 [34] = experiment: Induction of apoptosis in human HCT-116 cells assessed as increase in caspase 3/7 activity at 5 uM incubated for 48 hrs; assay type: functional, cell-based
Jurkat [35] = experiment: Upregulation of Ac-HH3 level in human Jurkat cells at 1 uM measured after 6 hrs by Western blot analysis; assay type: functional, cell-based; procedure, shortened: as §1
Jurkat [36] = experiment: Induction of apoptosis in human Jurkat cells assessed as increase in caspase 3/7 activity at 5 uM incubated for 48 hrs; assay type: functional, cell-based
Jurkat [37] = experiment: Upregulation of Ac-HH3 level in human Jurkat cells at 0.004 to 0.33 uM incubated for 6 hrs by Western blot analysis; assay type: functional, cell-based; conditions: dose 0.004-0.33 µM
Procedure, shortened: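 Jurkat cells were exposed to the compound for 6 h. Ac-SMC3, Ac-HH3, Ac-tubulin and HDAC8 were probed by Western blot with GAPDH as loading control. Ac-HH3 bands were quantified by densitometry and normalized to the DMSO-treated group. Values are mean ± SEM of two independent experiments, compared with DMSO by one-way ANOVA.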

Sequence of Protein cereblon/Histone deacetylase 8 (Homo sapiens) (Q96SW2 whole entry, looked up): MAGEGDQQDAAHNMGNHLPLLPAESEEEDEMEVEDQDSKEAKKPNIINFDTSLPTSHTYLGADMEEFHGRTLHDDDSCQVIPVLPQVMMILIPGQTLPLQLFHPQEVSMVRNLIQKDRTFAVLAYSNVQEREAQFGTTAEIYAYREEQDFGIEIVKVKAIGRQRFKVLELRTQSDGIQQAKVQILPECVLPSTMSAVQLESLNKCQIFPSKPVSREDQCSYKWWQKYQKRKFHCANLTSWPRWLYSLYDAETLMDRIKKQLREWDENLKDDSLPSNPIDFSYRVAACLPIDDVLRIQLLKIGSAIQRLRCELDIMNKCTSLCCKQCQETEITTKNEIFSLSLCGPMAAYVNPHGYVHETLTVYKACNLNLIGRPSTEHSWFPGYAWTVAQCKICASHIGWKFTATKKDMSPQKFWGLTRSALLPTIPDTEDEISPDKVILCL
Sequence of Protein cereblon/Histone deacetylase 8 (Homo sapiens) (Q9BY41 whole entry, looked up): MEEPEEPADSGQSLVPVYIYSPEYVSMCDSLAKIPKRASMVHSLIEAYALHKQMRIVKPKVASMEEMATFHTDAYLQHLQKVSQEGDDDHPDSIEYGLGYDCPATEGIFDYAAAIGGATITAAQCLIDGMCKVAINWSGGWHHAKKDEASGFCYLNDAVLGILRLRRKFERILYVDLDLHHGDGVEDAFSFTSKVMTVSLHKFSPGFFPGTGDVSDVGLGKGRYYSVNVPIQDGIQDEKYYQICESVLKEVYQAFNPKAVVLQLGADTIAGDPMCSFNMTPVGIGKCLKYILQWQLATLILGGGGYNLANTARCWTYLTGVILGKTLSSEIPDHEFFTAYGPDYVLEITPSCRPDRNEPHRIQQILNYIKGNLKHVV

Structure (SMILES): CCCCCCN(NC(=O)c1ccc(CNC(=O)CN2CCC(c3ccc(NC4CCC(=O)NC4=O)cc3)CC2)cc1)C(=O)OC(C)(C)C (centres undefined)
Activity (Jurkat [1]): inactive

Structure (SMILES): CCCCCCNNC(=O)c1ccc(CNC(=O)CN2CCC(c3ccc(NC(C)=O)cc3)CC2)cc1
Activity (THP-1 [2]): Active
Activity (Jurkat [3]): Dose-Dependent Effect
Activity (HCT-116 [4]): Dose-Dependent Effect
Activity (Jurkat [5]): inactive
Activity (HCT-116 [6]): inactive

IC50 (Jurkat [10]): > 33.3 µM
IC50 (HCT-116 [13]): > 33.3 µM
IC50 (THP-1 [15]): > 33.3 µM
IC50 (A549): > 33.3 µM
Structure (SMILES): CC(C)(C)OC(=O)CN1CCC(c2ccc(NC3CCC(=O)NC3=O)cc2)CC1 (centres undefined)
Activity (HCT-116 [7]): 3.87%
Activity (HCT-116 [8]): inactive
Activity (HCT-116 [9]): 3.33%
Activity (Jurkat [11]): inactive
Activity (HCT-116 [12]): 19.6%
viability at 10 µM (HCT-116 [14]): 73.2%

Structure (SMILES): COc1ccc(Cn2ccc3ccc(C(=O)NO)cc32)cc1
Activity (Jurkat [16]): inactive
Activity (Jurkat [17]): inactive

Activity [20]: inactive
Structure (SMILES): CCCCCCNNC(=O)c1ccc(CNC(C)=O)cc1
Activity (HCT-116 [18]): 19.6%
Activity (HCT-116 [19]): inactive
Activity (Jurkat [21]): inactive
Activity (Jurkat [22]): inactive
Activity (HCT-116 [23]): 3.33%
Activity (Jurkat [24]): inactive
viability at 10 µM (HCT-116 [25]): 73.2%
Activity (Jurkat [26]): inactive
Activity (Jurkat [27]): Active
Activity (Jurkat [28]): Active
Activity (HCT-116 [29]): 3.87%

IC50 (THP-1 [30]): 2300 nM
Structure (SMILES): Nc1ccccc1NC(=O)c1ccc(CNC(=O)OCc2cccnc2)cc1 [ENTINOSTAT]

Structure (SMILES): O=C(CCCCCCC(=O)Nc1ccccc1)NO
Activity (Jurkat [31]): Active
Activity (Jurkat [32]): Active
Activity (Jurkat [33]): Active
Activity (Jurkat [22]): inactive
Activity (HCT-116 [34]): Active
Activity (Jurkat [35]): Active
Activity (Jurkat [36]): Active
Activity (Jurkat [37]): Active

Source: ChEMBL document CHEMBL5584302, “Exploration of Hydrazide-Based HDAC8 PROTACs for the Treatment of Hematological Malignancies and Solid Tumors” (J Med Chem, 2024)
